Experimental data published in ChEMBL document CHEMBL4480420, “Specificity of extended O-aryloxycarbonyl hydroxamates as inhibitors of a class C β-lactamase” (Bioorg Med Chem, 2019).

Key:
Beta-lactamase = Beta-lactamase (Enterobacter cloacae, UniProt P05364); experiment: Irreversible inhibition of Enterobacter cloacae P99 beta-lactamase using cephalothin as substrate by spectrophotometric analysis
Outline: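 P99 class C β-lactamase (stock concentration by A280, ε 7.1 x 10⁴ M⁻¹cm⁻¹) incubated with inhibitor in 20 mM MOPS pH 7.5, 0.1% BSA, 25 °C. Aliquots diluted 1:50 into 300 μM cephalothin; initial rates followed at 270 nm over time. Titration: 150 nM enzyme with 0–2.0 μM inhibitor to end-point. Time-course and titration data fitted jointly to Scheme 2, k2 fixed at 100 s⁻¹, giving k1, k2/k3 and k_i.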

[1] = target: Beta-lactamase (Enterobacter cloacae) (UniProt P05364); experiment: Irreversible inhibition of Enterobacter cloacae P99 beta-lactamase assessed as second-order rate constant for enzyme-inhibitor complex using cephalothin as substrate by spectrophotometric analysis
Sequence of Beta-lactamase (Enterobacter cloacae) (P05364 21-381 limits assumed): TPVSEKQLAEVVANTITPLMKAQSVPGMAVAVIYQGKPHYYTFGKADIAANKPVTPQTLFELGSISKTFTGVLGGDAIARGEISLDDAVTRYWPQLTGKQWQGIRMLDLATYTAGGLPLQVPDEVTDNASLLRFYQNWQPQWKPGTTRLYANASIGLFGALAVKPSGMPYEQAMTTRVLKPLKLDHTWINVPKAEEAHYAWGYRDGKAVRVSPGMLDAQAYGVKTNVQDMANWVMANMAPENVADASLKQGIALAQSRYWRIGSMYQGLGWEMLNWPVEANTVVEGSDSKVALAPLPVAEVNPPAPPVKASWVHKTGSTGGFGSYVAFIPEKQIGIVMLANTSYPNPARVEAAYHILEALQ
Outline: (§1)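 Reactions ran at 25 °C in 20 mM MOPS, pH 7.5, with 0.1% BSA. Time courses: aliquots taken into 300 µM cephalothin, initial rates read at 270 nm. Titrations: 150 nM enzyme with 0–2.0 µM inhibitor, run to completion. Both datasets were fitted together to an acylation/partition scheme, k2 fixed at 100 s⁻¹. k_i = k1/(1 + k2/k3).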

[2] = target: Beta-lactamase (Enterobacter cloacae) (UniProt P05364); experiment: Irreversible inhibition of Enterobacter cloacae P99 beta-lactamase assessed as ratio of K2/K3 using cephalothin as substrate by spectrophotometric analysis; outline: as §1
[3] = target: Beta-lactamase (Enterobacter cloacae) (UniProt P05364); experiment: Binding affinity to Enterobacter cloacae P99 beta-lactamase assessed as increase in molecular weight of enzyme-compound complex by mass-spectra analysis (reference value: 39192 Da)
Outline: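 P99 enzyme was analysed by electrospray MS before and after inactivation. Protein was precipitated with trichloroacetic acid, then the precipitate was washed and dried before analysis.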

Sequence of Beta-lactamase (P05364 whole entry): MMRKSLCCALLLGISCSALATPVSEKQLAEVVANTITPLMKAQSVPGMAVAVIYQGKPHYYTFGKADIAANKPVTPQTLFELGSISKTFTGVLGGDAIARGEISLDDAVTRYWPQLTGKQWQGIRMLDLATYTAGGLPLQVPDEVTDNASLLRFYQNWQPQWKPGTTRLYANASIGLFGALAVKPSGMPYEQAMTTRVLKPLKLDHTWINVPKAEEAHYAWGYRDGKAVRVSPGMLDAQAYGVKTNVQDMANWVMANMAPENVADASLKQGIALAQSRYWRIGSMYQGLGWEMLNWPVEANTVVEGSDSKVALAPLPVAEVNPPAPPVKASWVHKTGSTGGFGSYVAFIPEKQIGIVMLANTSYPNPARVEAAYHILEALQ

second-order inactivation rate constant (k_i) (Beta-lactamase) | K [1] | Ratio [2] | Activity [3] | SMILES | second-order inactivation rate constant (k i) (Beta-lactamase)
1.1 ×10³ /M/s | 3.6 ×10³ /M/s | 2.4 | 185 Da | CCCCOC(=O)NOC(=O)Oc1ccccc1 | 
2 ×10³ /M/s | 6.1 ×10³ /M/s | 2 |  | O=C(NOC(=O)Oc1ccccc1)OCc1ccccc1 | 
1.6 ×10⁴ /M/s | 3.5 ×10⁴ /M/s | 1.25 |  | N[C@H](CCCOC(=O)NOC(=O)Oc1ccccc1)C(=O)O | 
8.5 ×10³ /M/s | 2.8 ×10⁴ /M/s | 2.3 | 26 Da | O=C(O)CCCCOC(=O)NOC(=O)Oc1ccccc1 | 
1.4 ×10³ /M/s | 3.7 ×10⁴ /M/s | 25 | 26 Da | O=C(NOC(=O)Oc1ccccc1)OCCc1ccccc1 | 

SMILES | second-order inactivation rate constant (k_i) (Beta-lactamase) | K [1] | Ratio [2] | Activity [3] | second-order inactivation rate constant (k i) (Beta-lactamase)
N[C@H](Cc1ccc(OC(=O)NOC(=O)Oc2ccccc2)cc1)C(=O)O |  | 360 M⁻¹ s⁻¹ | < 1 | 26 Da | 180 to 360 M⁻¹ s⁻¹
